ChEMBL document CHEMBL2401654, “Synthesis, characterization, and biological assessment of the four stereoisomers of the H(3) receptor antagonist 5-fluoro-2-methyl-N-[2-methyl-4-(2-methyl[1,3']bipyrrolidinyl-1'-yl)phenyl]benzamide” (Bioorg Med Chem Lett, 2013)

Assays:
[1] = Tmax in C57BL/6 mouse brain at 2 mg/kg, iv; format: ADME, organism-based; parameters: dose 2 mg/kg, route intravenous
Procedure, shortened: (§1)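 Male C57BL/6 mice received a single intravenous dose of 2 mg/kg, formulated at 1 mg/mL in 50% 1-methyl-2-pyrrolidinone in saline. Plasma and brain concentrations were followed to derive PK parameters. Brain to plasma ratio was calculated from AUC.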

[2] = Cmax in C57BL/6 mouse plasma at 10 mg/kg, po; format: ADME, organism-based; parameters: dose 10 mg/kg, route oral
Procedure, shortened: (§2)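 Male C57BL/6 mice were dosed orally at 10 mg/kg, formulated at 1 mg/mL in 5% DMSO/0.5% MC/0.2% tween 80. Plasma and brain were sampled for PK parameters. Brain to plasma ratio was based on AUC0-24.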

[3] = test system: Mus musculus; assay: Toxicity in mouse assessed as increase in tail pinch at => 10 mg/kg, po; format: organism-based; parameters: dose 10 mg/kg, route oral; conditions: in vivo
Procedure, shortened: (§3)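 Behavioral safety study in mice given single oral doses of 3, 10 and 30 mg/kg. Tremors, tail pinch response, body temperature, pupil size and body weight were scored at 2 and 6 h post dose. Clinical signs were observed over one week after dosing.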

[4] = Half life in C57BL/6 mouse plasma at 10 mg/kg, po; format: ADME, organism-based; parameters: dose 10 mg/kg, route oral; procedure, shortened: as §2
[5] = Half life in C57BL/6 mouse plasma at 2 mg/kg, iv; format: ADME, organism-based; parameters: dose 2 mg/kg, route intravenous; procedure, shortened: as §1
[6] = Ratio of AUC (0 to 24 hrs) in C57BL/6 mouse brain to AUC (0 to 24 hrs) in C57BL/6 mouse plasma at 10 mg/kg, po; format: ADME, organism-based; parameters: dose 10 mg/kg, route oral; conditions: read-out: Ratio AUC
Procedure, shortened: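 Male C57BL/6 mice were given a single oral dose of 10 mg/kg, formulated at 1 mg/mL in 5% DMSO/0.5% MC/0.2% tween 80. Compound levels were measured in plasma and brain over time. The brain-to-plasma ratio was calculated from AUC0-24 values.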

[7] = AUC (0 to infinity) in C57BL/6 mouse brain at 2 mg/kg, iv; format: ADME, organism-based; parameters: time infinity, dose 2 mg/kg, route intravenous; procedure, shortened: as §1
[8] = Tmax in C57BL/6 mouse plasma at 10 mg/kg, po; format: ADME, organism-based; parameters: dose 10 mg/kg, route oral; procedure, shortened: as §2
[9] = biological target: T1, hERG (KCNH2) (Homo sapiens, UniProt Q12809); assay: Inhibition of human ERG transfected in CHO cells at 1 uM by patch clamp assay relative to control; format: cell-based; conditions: CHO cells transfected with human ERG
Procedure, shortened: (§4)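 Whole-cell patch clamp on CHO cells stably transfected with the human ERG gene.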

[10] = biological target: T1, hERG (KCNH2); assay: Inhibition of human ERG transfected in CHO cells at 10 uM by patch clamp assay relative to control; format: cell-based; conditions: CHO cells transfected with human ERG; procedure, shortened: as §4
[11] = biological target: Cytochrome P450 2C19 (Homo sapiens, UniProt P33261); assay: Inhibition of CYP2C19 (unknown origin); format: ADME
[12] = Distribution coefficient, log D of the compound; format: physicochemical; conditions: octanol/water
[13] = AUC (0 to infinity) in C57BL/6 mouse brain at 10 mg/kg, po; format: ADME, organism-based; parameters: time infinity, dose 10 mg/kg, route oral; procedure, shortened: as §2
[14] = Tmax in C57BL/6 mouse plasma at 2 mg/kg, iv; format: ADME, organism-based; parameters: dose 2 mg/kg, route intravenous; procedure, shortened: as §1
[15] = Genotoxicity in micronucleus (unknown origin)
[16] = test system: Mus musculus; assay: Toxicity in mouse assessed as effect on pupil size at 3 to 30 mg/kg, po; format: organism-based; parameters: dose 3-30 mg/kg, route oral; conditions: in vivo; procedure, shortened: as §3
[17] = Half life in C57BL/6 mouse brain at 2 mg/kg, iv; format: ADME, organism-based; parameters: dose 2 mg/kg, route intravenous; procedure, shortened: as §1
[18] = Drug metabolism in rat liver microsomes at 5 uM after 20 mins; format: ADME, Microsome; conditions: read-out: Drug metabolism
Procedure, shortened: (§5)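 Substrate at 5 µM incubated at 37 °C for 20 min with in-house liver microsome preparations (human, mouse or rat). Reported as the percentage of parent compound metabolized.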

[19] = biological target: Histamine H3 receptor (Rattus norvegicus, UniProt Q9QYN8); assay: Displacement of [3H]N-alpha-methylhistamine from recombinant rat histamine H3 receptor transfected in CHO cell membranes after 1 hr by scintillation counting analysis; parameters: species or system Membrane
Procedure, shortened: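 Radioligand displacement of [3H]N-α-methylhistamine using membranes from CHO cells stably transfected with recombinant human or rat H3 receptor. Ki is presented as a range of multiple experiments (n ≥ 3).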

[20] = biological target: T2, Cytochrome P450 1A2 (Homo sapiens, UniProt P05177); assay: Inhibition of CYP1A2 (unknown origin); format: ADME
T2 sequence (P05177 whole entry): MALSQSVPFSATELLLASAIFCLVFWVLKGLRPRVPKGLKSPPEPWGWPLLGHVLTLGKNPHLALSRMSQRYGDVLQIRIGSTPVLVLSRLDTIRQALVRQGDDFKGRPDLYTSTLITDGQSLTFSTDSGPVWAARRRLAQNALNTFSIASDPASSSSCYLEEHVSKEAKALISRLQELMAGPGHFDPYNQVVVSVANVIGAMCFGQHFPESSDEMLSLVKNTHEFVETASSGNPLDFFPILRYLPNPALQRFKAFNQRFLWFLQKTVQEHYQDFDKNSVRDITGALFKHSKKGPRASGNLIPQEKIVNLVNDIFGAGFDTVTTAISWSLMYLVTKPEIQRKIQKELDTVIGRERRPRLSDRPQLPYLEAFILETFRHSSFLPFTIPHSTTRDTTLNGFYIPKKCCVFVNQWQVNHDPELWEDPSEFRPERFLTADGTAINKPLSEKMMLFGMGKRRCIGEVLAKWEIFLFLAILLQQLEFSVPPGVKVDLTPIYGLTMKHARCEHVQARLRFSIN

[21] = biological target: Voltage-gated inwardly rectifying potassium channel KCNH2 (Homo sapiens, UniProt Q12809); assay: Inhibition of human ERG transfected in CHO cells by patch clamp assay; format: cell-based; procedure, shortened: as §4
[22] = biological target: Histamine receptor H3 (Macaca mulatta, UniProt Q865E1); assay: Displacement of [3H]N-alpha-methylhistamine from recombinant rhesus monkey histamine H3 receptor transfected in CHO cell membranes after 1 hr by scintillation counting analysis
[23] = test system: Mus musculus; assay: Toxicity in mouse assessed as effect on body weight at 3 to 30 mg/kg, po; format: organism-based; parameters: dose 3-30 mg/kg, route oral; conditions: in vivo; procedure, shortened: as §3
[24] = Drug metabolism in mouse liver microsomes at 5 uM after 20 mins; format: ADME, Microsome; conditions: read-out: Drug metabolism; procedure, shortened: as §5

T1 sequence (Q12809 whole entry): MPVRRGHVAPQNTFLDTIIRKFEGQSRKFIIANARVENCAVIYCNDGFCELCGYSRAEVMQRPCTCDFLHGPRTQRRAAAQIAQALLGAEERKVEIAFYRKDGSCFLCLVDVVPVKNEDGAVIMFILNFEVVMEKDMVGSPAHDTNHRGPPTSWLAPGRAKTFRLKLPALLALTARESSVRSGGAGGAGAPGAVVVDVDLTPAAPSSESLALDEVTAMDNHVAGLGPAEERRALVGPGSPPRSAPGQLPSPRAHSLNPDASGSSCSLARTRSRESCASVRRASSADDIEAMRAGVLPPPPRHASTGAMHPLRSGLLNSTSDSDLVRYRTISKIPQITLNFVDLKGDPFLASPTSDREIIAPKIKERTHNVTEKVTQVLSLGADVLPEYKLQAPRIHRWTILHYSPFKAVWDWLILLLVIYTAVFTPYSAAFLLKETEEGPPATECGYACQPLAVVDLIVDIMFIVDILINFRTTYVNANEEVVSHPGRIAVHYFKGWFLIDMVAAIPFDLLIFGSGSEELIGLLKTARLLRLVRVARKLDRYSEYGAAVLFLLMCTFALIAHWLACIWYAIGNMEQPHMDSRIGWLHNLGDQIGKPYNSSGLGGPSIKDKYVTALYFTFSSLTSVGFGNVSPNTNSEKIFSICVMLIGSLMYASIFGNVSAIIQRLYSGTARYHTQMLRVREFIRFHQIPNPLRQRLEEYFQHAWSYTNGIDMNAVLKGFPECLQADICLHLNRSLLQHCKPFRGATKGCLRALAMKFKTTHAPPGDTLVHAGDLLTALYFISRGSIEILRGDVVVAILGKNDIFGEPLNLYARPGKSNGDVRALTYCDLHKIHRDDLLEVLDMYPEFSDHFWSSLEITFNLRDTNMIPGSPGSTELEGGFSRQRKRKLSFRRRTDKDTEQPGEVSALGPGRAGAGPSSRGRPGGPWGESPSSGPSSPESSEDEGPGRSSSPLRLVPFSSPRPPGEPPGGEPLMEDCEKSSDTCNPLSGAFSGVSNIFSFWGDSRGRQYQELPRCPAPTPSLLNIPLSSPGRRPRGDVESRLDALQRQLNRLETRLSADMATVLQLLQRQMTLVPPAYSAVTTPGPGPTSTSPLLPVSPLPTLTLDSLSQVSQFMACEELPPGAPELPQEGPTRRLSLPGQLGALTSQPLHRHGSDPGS
Histamine receptor H3, sequence (Q865E1 whole entry): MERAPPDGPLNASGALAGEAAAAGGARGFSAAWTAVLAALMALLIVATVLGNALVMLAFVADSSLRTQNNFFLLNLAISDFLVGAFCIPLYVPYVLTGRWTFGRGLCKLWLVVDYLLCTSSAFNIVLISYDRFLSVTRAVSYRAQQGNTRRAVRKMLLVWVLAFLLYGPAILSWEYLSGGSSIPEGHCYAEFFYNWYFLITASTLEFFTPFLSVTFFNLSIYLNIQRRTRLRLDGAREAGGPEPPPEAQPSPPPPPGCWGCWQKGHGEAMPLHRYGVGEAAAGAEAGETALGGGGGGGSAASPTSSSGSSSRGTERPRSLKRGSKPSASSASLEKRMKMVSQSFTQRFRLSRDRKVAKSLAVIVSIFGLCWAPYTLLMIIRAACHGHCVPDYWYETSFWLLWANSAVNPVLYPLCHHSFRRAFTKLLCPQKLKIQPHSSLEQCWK
Voltage-gated inwardly rectifying potassium channel KCNH2, sequence (Q12809 whole entry): as the sequence (Q12809 whole entry) above
Cytochrome P450 2C19, sequence (P33261 whole entry): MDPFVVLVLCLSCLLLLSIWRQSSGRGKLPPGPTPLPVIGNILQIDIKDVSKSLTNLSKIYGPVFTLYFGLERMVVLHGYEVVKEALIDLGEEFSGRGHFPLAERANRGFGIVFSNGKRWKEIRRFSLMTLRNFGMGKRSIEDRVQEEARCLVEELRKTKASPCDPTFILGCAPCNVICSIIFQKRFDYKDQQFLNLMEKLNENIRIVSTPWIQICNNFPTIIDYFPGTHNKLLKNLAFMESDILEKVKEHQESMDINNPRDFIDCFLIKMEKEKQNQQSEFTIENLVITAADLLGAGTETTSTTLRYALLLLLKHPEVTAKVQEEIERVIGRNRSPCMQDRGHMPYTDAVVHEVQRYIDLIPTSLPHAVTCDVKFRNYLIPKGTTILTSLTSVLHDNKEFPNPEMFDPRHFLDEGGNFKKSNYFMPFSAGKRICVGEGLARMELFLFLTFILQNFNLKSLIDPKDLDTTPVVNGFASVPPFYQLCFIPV
Histamine H3 receptor, sequence (Q9QYN8 whole entry): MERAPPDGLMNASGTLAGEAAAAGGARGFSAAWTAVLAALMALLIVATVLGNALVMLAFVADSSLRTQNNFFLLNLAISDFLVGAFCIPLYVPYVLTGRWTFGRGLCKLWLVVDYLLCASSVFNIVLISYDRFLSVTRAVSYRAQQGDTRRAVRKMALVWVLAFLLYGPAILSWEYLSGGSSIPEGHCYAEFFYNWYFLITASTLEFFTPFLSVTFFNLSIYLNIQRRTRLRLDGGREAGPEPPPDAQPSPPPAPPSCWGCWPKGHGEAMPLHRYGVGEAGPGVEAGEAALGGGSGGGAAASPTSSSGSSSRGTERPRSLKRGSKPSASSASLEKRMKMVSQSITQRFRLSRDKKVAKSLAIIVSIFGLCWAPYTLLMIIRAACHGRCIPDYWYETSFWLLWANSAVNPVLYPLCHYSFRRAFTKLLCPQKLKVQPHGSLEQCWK

For Cc1cc(N2CC[C@H](N3CCC[C@@H]3C)C2)ccc1NC(=O)c1cc(F)ccc1C, the Tmax [1] was 4.98 min, the Cmax [2] was 1310 ng/mL and the Activity [3] was “Toxic”. For the same molecule, the half-life [4] was 216 min, the half-life [5] was 156 min and the Kp [6] was 4.6. For the same molecule, the AUC(0-inf) [7] was 2600 ng·h/mL, the Tmax [8] was 10.2 min and the inhibition at 1 µM [9] was 43.4%. For the same molecule, the inhibition at 10 µM [10] was 84.3%, the IC50 [11] was greater than 30000 nM and the logD [12] was 2.09. For the same molecule, the AUC(0-inf) [13] was 18000 ng·h/mL, the Tmax [14] was 4.98 min and the Activity [15] was “Non-toxic”. For the same molecule, the Activity [16] was “Non-toxic”, the half-life [17] was 96 min and the metabolised at 20 min, 5 µM [18] was 20%. The Ki [19] was 3 nM, the IC50 [20] was greater than 30000 nM and the IC50 [21] was 1100 nM. For the same molecule, the Ki [22] was 2.5 nM, the Activity [23] was “Non-toxic” and the metabolised at 20 min, 5 µM [24] was 19%.
